Measured values taken from ChEMBL document CHEMBL5614435.
The source made the active and inactive calls. The calls are words filed in the database; no cut-off is given here. Bridge positions count the residues as written; N and C are the ends. Peptide text beside a SMILES is read from it.

Assays:
Format in all cases: functional
[1] = target: Amyloid-beta precursor protein (Homo sapiens) (UniProt P05067); experiment: Amyloid aggregation property at high concentration over 3 days by thioflavin-T fluorescence assay; settings: time 3.0 day
Chain of Amyloid-beta precursor protein (Homo sapiens) (P05067 whole entry, the tested form may be a part): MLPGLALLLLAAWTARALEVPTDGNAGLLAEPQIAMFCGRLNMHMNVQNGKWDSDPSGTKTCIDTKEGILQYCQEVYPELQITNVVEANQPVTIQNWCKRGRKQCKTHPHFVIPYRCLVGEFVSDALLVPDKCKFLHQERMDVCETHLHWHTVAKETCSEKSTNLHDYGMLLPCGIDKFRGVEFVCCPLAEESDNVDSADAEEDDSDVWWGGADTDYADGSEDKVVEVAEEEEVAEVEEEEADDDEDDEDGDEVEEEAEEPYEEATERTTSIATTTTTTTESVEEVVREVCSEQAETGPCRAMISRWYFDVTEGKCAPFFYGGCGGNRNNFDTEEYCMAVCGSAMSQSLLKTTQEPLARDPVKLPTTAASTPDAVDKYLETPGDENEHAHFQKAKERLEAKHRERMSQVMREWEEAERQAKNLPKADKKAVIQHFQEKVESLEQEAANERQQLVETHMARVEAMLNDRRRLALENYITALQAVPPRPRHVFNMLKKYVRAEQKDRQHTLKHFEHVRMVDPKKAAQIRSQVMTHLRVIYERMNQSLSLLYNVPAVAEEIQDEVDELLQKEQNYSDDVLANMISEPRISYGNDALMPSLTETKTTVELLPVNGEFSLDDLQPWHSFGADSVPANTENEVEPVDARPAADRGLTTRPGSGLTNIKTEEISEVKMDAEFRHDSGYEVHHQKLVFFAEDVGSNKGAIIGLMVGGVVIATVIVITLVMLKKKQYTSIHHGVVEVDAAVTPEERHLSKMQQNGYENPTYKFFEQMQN
In short: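 Peptide was dissolved in water at pH 4.2–4.5 or 7.2–7.4, filtered and centrifuged to leave monomers. ThT and NaCl were added to give 1 or 5 mg/mL peptide final. Plates were sealed and read at 37 °C with orbital shaking for 3 days (ex 445 nm/em 490 nm, bottom read). Triplicates, with peptide-free ThT background subtracted; mean and SD were reported.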

[2] = target: Amyloid-beta precursor protein (Homo sapiens) (UniProt P05067); experiment: Amyloid aggregation property at high concentration by atomic force microscopy analysis
In short: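 AFM in dynamic mode on 10 μL aliquots taken at the endpoint of the agitated aggregation samples: ThT samples (37 °C, pH ~4.5 or ~7.4) after 3 days and CD samples (200–300 μM, 150 mM NaCl) after 2 weeks.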

[3] = target: Amyloid-beta precursor protein (Homo sapiens) (UniProt P05067); experiment: Amyloid aggregation property at high concentration by CD spectroscopy
In short: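 Far-UV CD (185–260 nm, spectra truncated at 195 nm) in a 1.0 mm cuvette. Samples were 200–300 μM peptide with 150 mM NaCl at pH 4.5 or 7.4, kept at 37 °C and shaken at 500 rpm between acquisitions. Each spectrum is the average of 3 scans at 50 nm/min, solvent-subtracted, Savitzky–Golay smoothed, and expressed as mean residue molar ellipticity.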

INS-1E = experiment: Induction of insulin secretion in rat INS-1E cells assessed as median fold increase at 20 nM pretreated with glucose for 30 mins followed by KRBH washout for 30 mins and subsequent glucose and compound addition for another 30 mins by ELISA

Structure (SMILES)	Activity [1]	Activity [2]	Activity [3]	Activity (INS-1E)
CC[C@H](C)[C@H](NC(=O)[C@H](Cc1ccc(O)cc1)NC(=O)[C@H](CC(C)C)NC(=O)[C@H](CCCNC(=N)N)NC(=O)[C@@H](NC(=O)[C@H](C)NC(=O)[C@H](CCC(=O)O)NC(=O)[C@H](CCC(=O)O)NC(=O)[C@H](CCC(=O)O)NC(=O)[C@H](CCSC)NC(=O)[C@H](CCC(N)=O)NC(=O)[C@H](CCCCN)NC(=O)[C@H](CO)NC(=O)[C@H](CC(C)C)NC(=O)[C@H](CC(=O)O)NC(=O)[C@H](CO)NC(=O)[C@@H](NC(=O)[C@H](Cc1ccccc1)NC(=O)[C@@H](NC(=O)CNC(=O)[C@H](CCC(=O)O)NC(=O)CNC(=O)[C@@H](N)Cc1cnc[nH]1)[C@@H](C)O)[C@@H](C)O)C(C)C)C(=O)N[C@@H](CCC(N)=O)C(=O)N[C@@H](Cc1c[nH]c2ccccc12)C(=O)N[C@@H](CC(C)C)C(=O)N[C@@H](CCCCN)C(=O)N[C@@H](CC(=O)O)C(=O)NCC(=O)NCC(=O)N1CCC[C@H]1C(=O)N[C@@H](CO)C(=O)N[C@@H](CO)C(=O)NCC(=O)N[C@@H](CCCNC(=N)N)C(=O)N1CCC[C@H]1C(=O)N1CCC[C@H]1C(=O)N1CCC[C@H]1C(=O)N[C@@H](CO)C(=O)O	Active	Active	Active	
CC[C@H](C)[C@@H]1NC(=O)[C@H](Cc2ccc(O)cc2)NC(=O)[C@H](CC(C)C)NC(=O)[C@H](CCCNC(=N)N)NC(=O)[C@H](C(C)C)NC(=O)[C@@H](NC(=O)[C@H](CCC(=O)O)NC(=O)[C@H](CCC(=O)O)NC(=O)[C@H](CCC(=O)O)NC(=O)[C@H](CCSC)NC(=O)[C@H](CCC(N)=O)NC(=O)[C@H](CCCCN)NC(=O)[C@H](CO)NC(=O)[C@H](CC(C)C)NC(=O)[C@H](CC(=O)O)NC(=O)[C@H](CO)NC(=O)[C@@H](NC(=O)[C@H](Cc2ccccc2)NC(=O)[C@@H](NC(=O)CNC(=O)[C@H](CCC(=O)O)NC(=O)CNC(=O)[C@@H](N)Cc2cnc[nH]2)[C@@H](C)O)[C@@H](C)O)CSSC[C@@H](C(=O)O)NC(=O)[C@@H]2CCCN2C(=O)[C@@H]2CCCN2C(=O)[C@@H]2CCCN2C(=O)[C@H](CCCNC(=N)N)NC(=O)CNC(=O)[C@H](CO)NC(=O)[C@H](CO)NC(=O)[C@@H]2CCCN2C(=O)CNC(=O)CNC(=O)[C@H](CC(=O)O)NC(=O)[C@H](CCCCN)NC(=O)[C@H](CC(C)C)NC(=O)[C@H](Cc2c[nH]c3ccccc23)NC(=O)[C@H](CCC(N)=O)NC1=O (H-HGEGTFTSDLSKQMEEECVRLYIQWLKDGGPSSGRPPPC-OH; disulfide 18-39)				inactive
